The values that follow come from ChEMBL document CHEMBL4513216, “Probing the Open Global Health Chemical Diversity Library for Multistage-Active Starting Points for Next-Generation Antimalarials” (ACS Infect Dis, 2020).

The data set is described as follows: Toxicity liver stage against HepG2, at 10uM. Format: cell-based. The arrangement: test concentration 10 uM, cell line HepG2-A16-CD81EGFP. As to conditions: human, HepG2-A16-CD81EGFP cells; read-out: INHIBITION
The procedure, abridged: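 Uninfected HepG2-A16-CD81EGFP cells, 3 × 10^3 per well, 1536-well, plated on prespotted compound at 10 μM final, parasite-free screening media added to match infected plates; puromycin 10 μM positive, DMSO 0.5% negative; run in parallel with 48 h PbLuc assay at 37 °C, 5% CO2; viability by CellTiter-Glo luminescence, normalized to controls.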
`O=C1CC(c2ccncc2)c2c(c(C(=O)O)cn2-c2ccccc2)N1` (stereo unspecified): the cytotoxicity at 10 µM was -3.7%.
Take `O=C(NC1CCCCC1)c1ccc(Oc2ccc3nncn3n2)cc1`: the cytotoxicity at 10 µM was 2.17%.
In the case of `COc1cccc2sc(N3CCN(C(=O)c4cc(C)on4)CC3)nc12`, the cytotoxicity at 10 µM was found to be 6.21%.
Take `Cc1nnc(C2CCN(C(=O)c3ccsc3)CC2)s1`: the cytotoxicity at 10 µM was determined as 10.5%.
The result for `CN(C)CCN1C(=O)CO[C@@H]2CN(c3ncc(F)cn3)C[C@H]21` reads 0.81%; that for `Cc1cc(C(=O)N2C[C@@H]3COC[C@]3(c3nnc(C4CC4)o3)C2)on1`, -10%; that for `O=C(NCCc1cc2nc(-c3ccncc3)ccn2n1)C1CCOCC1`, 4.59%.
For `c1cc(CN2CCCC(c3ccnc4nccn34)C2)ccn1` (stereo unspecified) the value was -3.29%.
For `CC(=O)N1CCN(c2cnccn2)CC(CO)C1` (stereo unspecified), the cytotoxicity at 10 µM was 3.03%.
For `COCCC(=O)N1C[C@@H](c2ccc(F)c(F)c2)[C@@]2(CCCC(=O)N2)C1` the value was -9.06%; for `CCc1onc(C)c1C(=O)N1CCC(c2cc3ncccc3cn2)CC1`, 1.68%.
For `CNC(=O)c1cn[nH]c1C1(C)CCCN(Cc2ccccn2)C1` (stereo unspecified), the cytotoxicity at 10 µM is -10.5%.
In the case of `Cc1nc(Nc2nncs2)cc(C2CCCN2C)n1` (stereo unspecified), the cytotoxicity at 10 µM was -22.6%.
The result for `Cc1cc(N)nc(C2(C)CCCN2C(=O)c2cnccn2)n1` (stereo unspecified) reads -27.1%; that for `O=C(c1cscn1)N1CCC(O)(Cn2ccc3ccncc32)CC1`, -18.2%; that for `O=C(C1CCOCC1)N1CCC(O)(Cn2ccc3ccncc32)CC1`, -19.8%.
For `COCCNC(=O)c1ccccc1-n1cc(CN)cn1` the value was -23.6%; for `Cc1nc(C2CCN(C(=O)c3cscn3)CC2)c2sccn12`, -5.16%; for `NCc1cn(-c2ccccc2C(=O)NCc2ccccc2Cl)cn1`, -9.94%.
For `COCc1cc(O)nc(C2CCCN(Cc3cccc(Cl)c3Cl)C2)n1` (stereo unspecified) the value was -7.47%; for `Cc1cc(N(C)C)nc(NC2CCc3nc(C)nn3C2)n1` (stereo unspecified), 5.56%; for `CC(C)n1nnnc1-c1ccc(NC(=O)N(C)CCN(C)C)cc1F`, -2.71%.
On to `O=C(NCC(=O)N1CCCCC1)c1sccc1C1CC1`, for which the cytotoxicity at 10 µM was -136%.
The result for `COc1ccc2c(c1)CCCC2CC(=O)NCC(C)(C)C(=O)O` (stereo unspecified) reads -1.2%; that for `Cc1cc(CNC(=O)NCCC(=O)N2CCCc3ccccc32)no1`, -4.09%; that for `COc1cc2c(nn1)CCN(Cc1noc(CC(C)C)n1)C2`, -1.02%.
For `COCCOc1ncccc1C(=O)N(C)c1ccc(OC)c(OC)c1` the value was -46.7%; for `CC(NC(=O)CNc1cc2c(cc1Cl)NC(=O)CO2)c1ccco1` (stereo unspecified), -0.0162%.
The result for `N#Cc1cn(CCN2CCc3ccccc3C2)c(=O)[nH]c1=O` reads 4.47%; that for `COCCN1CCC(NC(=O)Cn2cc(C)c3ccccc32)CC1`, -0.869%.
Regarding `Cc1nn(C)c(Oc2ccccc2)c1CNC1CCOc2ccccc21` (stereo unspecified), the cytotoxicity at 10 µM worked out at 4.88%.
For `COCC(=O)N1CCCC1c1cccc(C)c1C` (stereo unspecified) the value was -1.32%.
The result for `Cn1cccc1C(=O)NS(=O)(=O)c1cnn(-c2ccccc2F)c1` reads -7.83%; that for `Cn1cc(CNCCc2nccs2)c(-c2cccnc2)n1`, 1.83%.
For `O=S(=O)(NCCSc1nccn1C1CC1)c1ccccc1` the value was -9.34%.
In the case of `N#Cc1ccc(CN(CC(N)=O)Cc2cccc(F)c2)cc1`, the cytotoxicity at 10 µM is -2.01%.
In the case of `COc1cccc(CNc2cccnc2-n2cccn2)c1OC`, the cytotoxicity at 10 µM was determined as 1%.
The result for `COc1cccc(COc2nc(C(C)C)no2)c1` reads -42.4%; that for `CS(=O)(=O)CCC(=O)NC(Cc1ccccc1)C1CC1` (stereo unspecified), 11.4%.
For `COc1ccccc1CN(Cc1nc(C)no1)C1CC1`, the cytotoxicity at 10 µM is 2.77%.
The result for `CN(CCc1ccc2c(c1)CCO2)CC1CCS(=O)(=O)C1` (stereo unspecified) reads 7.33%; that for `Cc1ccccc1C1(CNc2nnc(C)c(C)c2C#N)CCOCC1`, -2.1%; that for `Cc1cc(C(=O)N2CCn3cc(CN4CCCCC4)nc3C2)no1`, -77.3%.
For `Cc1nnc([C@@H]2CC[C@@H]3[C@@H](CCN3S(C)(=O)=O)O2)o1` the value was -79.1%; for `CCN1C(=O)CO[C@@H]2CN(C(=O)C3CCOCC3)C[C@H]21`, -78.2%.
The result for `Cc1cc(C(=O)N2CCC[C@]3(C[C@H](OCC4CC4)CO3)C2)no1` reads -78.8%; that for `CC(=O)N1CCC2(CCN(C(=O)c3ccc(F)c(C(F)(F)F)c3)C2)C1` (stereo unspecified), -76.1%; that for `CC(=O)NCC(=O)N1CCC2(CC1)CN(c1cccnc1)C(=O)CO2`, 3.76%.
Turning to `O=C(C1CCOC1)N1C[C@H]2CN(Cc3nccs3)C[C@H]2C1` (stereo partly specified), the cytotoxicity at 10 µM came out at 5.04%.
For `CCn1c(CC2CCN(C(=O)c3cc(C(C)C)nn3C)CC2)n[nH]c1=O` the value was -58.5%.
With `CC(C)N(C)C(=O)c1coc(CN2CCN(c3ccccc3F)CC2)n1`, the cytotoxicity at 10 µM is 7.31%.
As for `CCCC(=O)Nc1ccc(CC(=O)N(C)CCc2cn[nH]c2)cc1`, the cytotoxicity at 10 µM was 4.84%.
The result for `CC(C)c1nc(CN(C)Cc2ccc(O)c(Cl)c2)cs1` reads -7.27%; that for `CC1(CCC(=O)N2CCC(n3cc(C4(O)CCCC4)nn3)CC2)CC1`, -7.69%; that for `COCCC1(CO)CCCN(Cc2cc(C(F)(F)F)ccc2F)C1` (stereo unspecified), -141%.
For `CCOCCC(=O)N1CCCCC1CCn1cccn1` (stereo unspecified) the value was -0.168%; for `COCc1noc(CN2C[C@H](C3CC3)[C@@H](N(C)C)C2)n1`, 1.31%.
On to `CCCS(=O)(=O)N1CCC2(CC1)CC(=O)N(Cc1cc(F)cc(F)c1)C2`, for which the cytotoxicity at 10 µM amounted to 8.78%.
For `N#Cc1cccc(N2CCC(CO)(CCOc3ccccc3)CC2)n1` the value was -42.8%; for `Cc1cc(=O)[nH]c(=O)n1-c1cccc(Cl)c1Cl`, -3.57%.
As to `COCCCN1CC2(CCCN(CCn3cc(Cl)cn3)C2)CCC1=O` (stereo unspecified), the cytotoxicity at 10 µM is 5.97%.
Take `CNc1nc2c(c(C(=O)N3CCCC3)n1)CN(Cc1ccco1)CC2`: the cytotoxicity at 10 µM was -113%.
The result for `COC(=O)c1cccc(C(=O)N2CCCCC2CCn2ccnc2C)c1` (stereo unspecified) reads 14.5%.
The result for `CCN(CC)CC1CCN(C(=O)CCn2cccn2)CC1` reads -13.3%; that for `Cc1ccc(-c2cc(CNC(=O)N3CCC(N(C)C)CC3)on2)cc1`, -10.8%; that for `CC(C)CCN(C(=O)c1nc(S(C)(=O)=O)n2ccccc12)C1CC1`, -2.63%.
For `Cc1ncc(Cl)c(C(=O)N2CCCC(n3nc(C)nc3C)C2)n1` (stereo unspecified) the value was -0.426%.
Take `CCNc1cc2c(nn1)CCN(C(=O)c1cccnc1N(C)C)C2`: the cytotoxicity at 10 µM was -13.4%.
Turning to `Cc1cc(NC(=O)CNC2CCc3ncnn3C2)no1` (stereo unspecified), the cytotoxicity at 10 µM is -6.73%.
Regarding `Nc1cc2c(nn1)CCN(C(=O)C1CCc3ccccc31)C2` (stereo unspecified), the cytotoxicity at 10 µM is -6.58%.
For `Cc1cnn(CCNCC(O)COc2ccc3ccccc3c2)c1` (stereo unspecified) the value was -6.31%.
For `Cc1cnn(CCC(=O)N2CCCN(c3nc(C)cs3)CC2)c1` the value was -4.05%.
The result for `COc1ccc(OC)c(C(O)CNC(=O)Nc2cccnc2OC)c1` (stereo unspecified) reads -22.4%; that for `CCc1nc(CN(C(C)=O)C2CCN(CC3CCOCC3)C2)no1` (stereo unspecified), -3.84%; that for `Cc1nc(C)n(CC2CCCN2CCOc2ccccc2C#N)n1` (stereo unspecified), -4.17%.
`Cn1cc(CC(=O)N2CCCC(n3cncn3)C2)cn1` (stereo unspecified): the cytotoxicity at 10 µM was -3.54%.
For the compound `O=C(NCc1ccccc1-n1cccn1)N1CCC(N2CCCC2)C1` (stereo unspecified), the cytotoxicity at 10 µM is -0.554%.
For `Cc1nn(-c2ccccc2)nc1C(=O)N1CCCC(n2cccn2)C1` (stereo unspecified) the value was -9.53%; for `CC(Cn1ccnc1)NC(=O)NCc1cccnc1OC1CCCC1` (stereo unspecified), -13.3%.
For `CCc1nc(C2CCCN2C(=O)c2cc(Cl)c[nH]2)no1` (stereo unspecified) the value was -12.2%.
The result for `O=C(Nc1ccccc1)N1CCN(Cc2noc(C3CC3)n2)CC1` reads 2.82%.
Consider `Cc1nnc(NC(=O)CN2CCOC(Cn3cccn3)C2)s1` (stereo unspecified), for which the cytotoxicity at 10 µM is -7.44%.
For `Cc1cc(NC(=O)CN2CCN(c3nccs3)C(C)C2)n(C)n1` (stereo unspecified), the cytotoxicity at 10 µM is -4.2%.
For the compound `C[C@H]1CN2C[C@H](O)CC2CN1Cc1ccc2nccnc2c1` (stereo partly specified), the cytotoxicity at 10 µM is -1.23%.
For `Cc1cc(Nc2ccccn2)nc(C2CCCN(CCO)C2)n1` (stereo unspecified) the value was 1.26%; for `c1cncc(-c2nccc(CN3CCC(N4CCCCC4)CC3)n2)c1`, -26%.
The result for `O=C(NCc1ccco1)[C@@H]1CCO[C@@H]2CCN(c3ncccn3)C[C@H]21` reads -77.6%.
Regarding `CCOCC1CN(C(=O)c2cscn2)Cc2cn(C)nc21` (stereo unspecified), the cytotoxicity at 10 µM was -76.6%.
Consider `O=C1NC2(CCN(c3ncccn3)CC2)CC1c1cccnc1` (stereo unspecified), for which the cytotoxicity at 10 µM was -71.4%.
The result for `COCCNC(=O)[C@@]12CCO[C@@H]1CCN(Cc1cc(C)on1)C2` reads -69.8%.
For `COc1cc(CNCCn2ccnc2)cc2c1OCO2` the value was 5.17%; for `O=C(c1cccc(F)c1)N1CCN2C[C@H](OCc3cccnc3)C[C@H]2C1`, 4.4%.
For `COc1ccc(CN2CCO[C@H]3CN(C4CCC4)CC[C@H]3C2=O)cc1` the value was -148%; for `Cc1ccc(C(=O)N2CCn3cc(CN4CCCCC4)nc3C2)o1`, 4.75%; for `Cc1noc([C@@]23CCO[C@@H]2CCN(CC2CCOCC2)C3)n1`, -2.1%.
For the compound `Cc1cnc(N2C[C@@H]3C[C@H](C(=O)N(C)C)[C@H](C2)O3)nc1`, the cytotoxicity at 10 µM is -2.47%.
